KCNK9 block: blocks the human KCNK9 two-pore domain potassium channel. Q9NPC2. HEK293 KCNK9, FluxOR thallium flux fluorescence; stronger effect = lower value. B-score at 10 µM. 310,000 compounds, 1.2% hits;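 active means ratio B-score over 3 SD below the library mean, with starting fluorescence within 5 SD of its mean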;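 further: negative B-score means less thallium flux so channel inhibition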
Target sequence (Q9NPC2 whole entry, looked up, the tested form may be a part): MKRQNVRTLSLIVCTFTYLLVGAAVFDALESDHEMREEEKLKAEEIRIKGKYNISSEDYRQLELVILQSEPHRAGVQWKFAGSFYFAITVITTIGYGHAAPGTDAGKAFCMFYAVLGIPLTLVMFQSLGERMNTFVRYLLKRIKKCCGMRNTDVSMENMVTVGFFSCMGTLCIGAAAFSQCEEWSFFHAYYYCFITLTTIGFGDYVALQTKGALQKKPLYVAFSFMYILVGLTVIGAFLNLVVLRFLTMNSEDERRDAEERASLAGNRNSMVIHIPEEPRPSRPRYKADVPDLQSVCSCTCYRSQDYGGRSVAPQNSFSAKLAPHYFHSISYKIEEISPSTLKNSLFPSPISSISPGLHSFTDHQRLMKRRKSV
KCNQ1 act: potentiates or activates the human KCNQ1 potassium channel. 310,000 compounds, 0.35% hits. P51787. CHO-K1 KCNQ1, thallium flux FluxOR fluorescence; stronger effect = higher value. B-score at 10 µM;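 active means fluorescence ratio B-score, a plate-corrected score, at least three library SD, with initial intensity B-score within 5 SD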
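Schedule – 37 °C overnight plating, 90-min dark dye load, 20-min compound pretreatment · System – stable KCNQ1 CHO-K1 line · Probe or stimulus – thallium- and potassium-containing depolarizing buffer · Measured by – kinetic FluxOR fluorescence, 10 s baseline plus 110 s post-stimulus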
KCNK3 inh: human KCNK3 channel inhibition, primary screen; 340,000 compounds, 0.84% hits; B-score at 10 µM; CHO-KCNK3 thallium flux, FluxOR fluorescence; stronger effect = lower value; O14649;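 active means B-score under library mean minus 4 SD, starting fluorescence ratio at most library mean plus 5 SD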;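 further: more negative B-score means stronger inhibition of thallium flux through KCNK3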
Target sequence (O14649 whole entry, looked up): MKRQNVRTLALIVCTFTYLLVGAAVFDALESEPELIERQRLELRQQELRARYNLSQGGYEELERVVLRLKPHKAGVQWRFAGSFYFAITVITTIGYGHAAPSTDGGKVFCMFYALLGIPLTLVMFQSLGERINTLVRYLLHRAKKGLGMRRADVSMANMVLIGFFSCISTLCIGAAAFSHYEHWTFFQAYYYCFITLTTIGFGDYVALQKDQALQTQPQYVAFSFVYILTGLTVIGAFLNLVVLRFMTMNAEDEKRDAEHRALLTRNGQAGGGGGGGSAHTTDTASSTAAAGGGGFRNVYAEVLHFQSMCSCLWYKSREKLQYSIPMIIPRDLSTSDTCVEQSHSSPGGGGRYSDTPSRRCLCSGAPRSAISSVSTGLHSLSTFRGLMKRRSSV
KCC2 mod: modulators of human KCC2 chloride dependent transport. 190,000 compounds, 2.2% hits. B-score of Tl+ flux slope (higher = more flux/activation; lower = inhibition) at 10 µM. KCC2 cells, thallium flux FluoZin-2 fluorescence. AID 1456. Q9H2X9;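 active means thallium flux slope and its plate-corrected score both differing from the plate sample mean at a set confidence after two filtering rounds, in either direction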;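 further: slope of fluorescence scaled to starting intensity during 10 to 20 s after thallium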
hERG protect: compounds protecting human hERG from proarrhythmic drug block | Q12809 | CHO-hERG, FluxOR thallium flux, dofetilide IC70 present | activation (rescue from dofetilide block), less the hit threshold, % at 10 µM | 310,000 compounds, 0.51% hits | AID 1511;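 active means activation above the mean of controls blocked by dofetilide plus 5 SD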;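 further: thallium influx through hERG after potassium depolarization seen as dye fluorescence rise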
KCNQ1 block: human KCNQ1 channel inhibition. P51787. CHO-K1 KCNQ1, FluxOR thallium flux fluorescence; stronger effect = higher value. B-score at 10 µM. 310,000 compounds, 1.3% hits;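 active means compounds whose thallium flux B-score, printed positive for inhibition, exceeds three library SD while starting fluorescence stays within three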;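 further: channel opened by potassium depolarization with thallium stimulus after 20 min compound exposure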
KCC2 secondary: KCC2 (human) modulation, secondary assay | normalised thallium flux (F/F0 slope) at 10 µM | AID 1713 | HEK293-KCC2, thallium flux, FluoZin2 fluorescence; stronger effect = higher value | 3,700 compounds, 15% hits | shares compounds with KCC2 mod;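 active means thallium flux slope above the same plate's solvent-only control mean plus 3 SD; inconclusive means the two replicate wells disagree; inactive means no significant difference from solvent-only control wells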
KCC2 bumet counter: bumetanide-insensitive thallium flux in KCC2 cells with ouabain, counter-screen. shares compounds with KCC2 mod. HEK293-KCC2 + bumetanide/ouabain, thallium flux FluoZin2; stronger effect = higher value. normalized thallium flux at 10 µM. 3,700 compounds, 49% hits. AID 1714;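 active means thallium entry rate above the same plate's blocked-transporter control wells by more than 3 SD; inconclusive means the two repeat wells disagree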;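 further: raw slope of fluorescence over initial fluorescence between 10 and 20 s after thallium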
KCC2 secondary2: KCC2 (human) modulation, second secondary assay; shares compounds with KCC2 mod; HEK293-KCC2, thallium flux FluoZin2 fluorescence; actives lie on both sides; F/F0 rise rate, 10–20 s post-thallium; normalized thallium flux at 10 µM; 3,700 compounds, 23% hits; AID 1715;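 active means thallium flux slope more than 3 SD above or below the plate's solvent-only control mean, mostly below; inconclusive means the two repeat wells disagreed; inactive means no significant shift from solvent-only controls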;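 further: raw slope with 0.1% DMSO as baseline and bumetanide as block control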
HEK293 Tl flux: parental HEK flux effect, counter-screen; HEK293 parental cells, thallium flux FluoZin2, ouabain; baseline-ratio fluorescence slope, 10–20 s after thallium; thallium flux rate (normalised fluorescence) at 10 µM; shares compounds with KCC2 mod; 3,700 compounds, 46% hits; AID 1716;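 active means thallium flux rate significantly above the same plate's solvent-only control wells, beyond their mean plus 3 SD; inconclusive means the two replicate wells gave conflicting results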
KCC2 ouabain: modulates human KCC2 on retest with ouabain | AID 1717 | HEK293-KCC2, thallium flux FluoZin2 fluorescence; bidirectional: low = inhibitor, high = activator | raw Tl+ flux slope (below DMSO = inhibition, above = activation) at 10 µM | shares compounds with KCC2 mod | 3,700 compounds, 48% hits;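 active means thallium flux slope beyond 3 SD from same-plate DMSO control mean in most replicates, usually higher, sometimes lower; inconclusive means repeat tests gave conflicting results; inactive means no significant difference from controls in most replicates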;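 further: slope of initial-normalized fluorescence between seconds 10 and 20 after thallium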
HEK counter2: counter-screen for KCC2 modulators: effect in parental HEK293 cells | thallium flux FluoZin-2 fluorescence slope | shares compounds with KCC2 mod | 3,700 compounds, 33% hits | thallium flux slope at 10 µM;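 active means thallium flux slope above the same plate's solvent-control mean plus 3 SD in both duplicate wells; inconclusive means duplicate wells that disagreed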;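 further: run without ouabain in cells lacking the KCC2 cotransporter; slope of fluorescence scaled to its starting value between 10 and 20 s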
Numbers without * were called inactive; i = inactive; ? = inconclusive; . = not tested or not shown. Compounds with a hit are over-represented: about 4.1% of the library has one in this group of screens.

SMILES	KCNK9 block	KCNQ1 act	KCNK3 inh	KCC2 mod	hERG protect	KCNQ1 block	KCC2 secondary	KCC2 bumet counter	KCC2 secondary2	HEK293 Tl flux	KCC2 ouabain	HEK counter2
CC1=CCCC(C)(C)C1/C=C/C(C)=N/NC(=O)c1ccncc1 (stereo not given)	i	i	i	5.3*	-10	i	?	0.046*	0.032	0.016*	?	0.012*
Cc1cc(NC(=O)c2ccc(S(=O)(=O)N3CCCC3)cc2)nc2c1c(=O)oc1ccccc12	i	i	i	.	-3	i	0.0092	0.007	0.03	0.0079	0.019	?
COC(=O)[C@@H](NC(=O)O[C@@H]1C(=O)c2cc(Br)ccc2O[C@H]1c1cccc(OC)c1)C(C)C	i	i	.	9.3*	-8	i	0.0063	0.013*	0.03	0.015*	?	?
COc1cccc([C@@H]2Oc3ccc(OC)cc3C(=O)[C@H]2OC(=O)NCc2ccc3c(c2)OCO3)c1	i	i	.	42*	4.6*	i	0.0061	0.058*	0.064*	0.068*	0.055*	0.051*
Oc1ccccc1/C=N/n1c(COc2ccccc2)n[nH]c1=S	i	i	i	.	-15	i	.	.	.	.	.	.
COc1ccc(/C=C/C(=O)OCC(=O)NC(C)CCc2ccccc2)cc1OC (stereo not given)	.	.	i	.	.	.	.	.	.	.	.	.
O=C(Nc1ccc(Br)cc1F)c1sccc1-n1cccc1	i	i	i	-1.2	-6	i	0.0078	0.0048	0.033	0.0082	0.02	0.011
Fc1cc(F)c2nc(Nc3nc4cc5c(cc4s3)OCO5)sc2c1	i	i	i	8.5*	-4	i	0.0079	0.017*	0.036	0.013*	0.026*	0.016*
Cc1onc(-c2ccccc2)c1C(=O)NC(=S)NNC(=O)c1ccco1	i	i	i	6.6*	-13	i	0.018	0.014*	0.03	0.014*	0.021	0.015*
COc1ccc(C)cc1NC(=O)CN(c1ccccc1F)S(C)(=O)=O	i	i	i	.	-10	i	0.0081	0.0058	0.03	0.007	0.02	0.009
Cc1ccc(OCC(=O)NC2CCS(=O)(=O)C2)c([N+](=O)[O-])n1 (stereo not given)	i	i	i	.	-15	i	.	.	.	.	.	.
O=C(NCCc1ccc(Cl)cc1)C1COc2ccccc2O1 (stereo not given)	i	i	i	.	-3	i	.	.	.	.	.	.
COc1ccc(-c2c(C)nn3c(C)cc(C)nc23)cc1	i	i	i	.	-7	i	.	.	.	.	.	.
COC(=O)CSc1cc(SCC(=O)OC)c(C#N)c(SCC(=O)OC)c1	i	i	i	-3.2*	-19	i	0.0059	0.0046	0.031	?	0.018	0.0099
Cc1cccc(C(=O)OCC(=O)NC(=O)NCc2ccccc2)c1	.	.	i	.	.	.	.	.	.	.	.	.
CC(C)(C)c1ccc(C(=O)CC(=O)c2cc(Cl)ccc2O)cc1	i	i	i	4.4*	7.7*	i	0.0055	0.018*	0.035	0.023*	0.025*	0.017*
c1cc2c3c(cccc3c1)-c1cnccc1-2	.	.	i	.	.	.	.	.	.	.	.	.
COc1ccccc1C(=O)NNC(=O)C(=O)NC(C)(C)C	i	9*	i	34*	7.4*	i	0.0057	0.042*	0.044*	0.03*	0.043*	0.029*
CCC(=O)NNC(=O)c1cc(COc2cc(Cl)cc(Cl)c2)on1	i	i	i	8.6*	-6	i	0.0068	0.018*	0.031	0.017*	?	0.014*
C=CCn1c(SCC(=O)Nc2cccc3ccccc23)nnc1-c1cnccn1	i	i	i	-3*	-14	i	0.0083	?	0.032	0.0069	0.021	0.01
NNC(=O)Cn1c(SCc2ccccc2)nc2ccccc21	i	i	i	-3.3*	-5	i	0.0074	0.0045	0.03	0.0074	0.018	0.0099
COc1ccc(C(=O)Nc2cc(OC)c(Cl)cc2OC)cc1	i	i	i	-4.5*	-3	i	0.0098	0.0086*	0.033	0.015*	0.021	0.011
Cc1ccc(-n2c(CNc3ccc(C)c(Cl)c3)n[nH]c2=S)cc1	i	i	i	3.5*	-19	i	0.0094	0.084*	0.032	0.011*	0.028	?
O=C(Cc1ccc(S(=O)(=O)N2CCOCC2)s1)Nc1cc(Cl)ccc1Cl	.	.	i	.	.	.	.	.	.	.	.	.
CCN1CCc2c(sc(NC(=O)COc3ccccc3)c2C(=O)OC)C1	i	i	i	.	-10	i	.	.	.	.	.	.
SMILES	KCNK9 block	KCNQ1 act	KCNK3 inh	KCC2 mod	hERG protect	KCNQ1 block	KCC2 secondary	KCC2 bumet counter	KCC2 secondary2	HEK293 Tl flux	KCC2 ouabain	HEK counter2
NNc1nc2ccccc2nc1C(F)(F)F	i	i	i	2.8	-3	i	.	.	.	.	.	.
Cc1cc(NC(=O)COC(=O)[C@H](Cc2ccccc2)NC(=O)c2ccco2)no1	.	.	i	.	.	.	.	.	.	.	.	.
N#C/C(=N\Nc1cccc(C(F)(F)F)c1)C(=O)c1ccsc1	i	i	i	-4.3	-12	i	.	.	.	.	.	.
COc1ccc(OC)c(Nc2c3ccccc3nc3ccccc23)c1	i	i	i	.	-16	i	.	.	.	.	.	.
CC(=O)N1N=C(c2ccc(C)cc2)OC1c1ccc(Br)cc1 (stereo not given)	i	i	i	0.61	-8	i	.	.	.	.	.	.
C/C(=N\NC(=O)c1nc2ccccn2c1C)c1cc2ccccc2o1	i	i	i	16*	-21	i	0.0064	0.065*	0.047*	0.036*	0.05*	0.039*
COCC(O)CSc1nc(C)[nH]c1[N+](=O)[O-] (stereo not given)	i	i	i	-5.2*	-3	i	0.016	0.0042	0.028	0.0072	0.016	0.0097
CC(C)(C)C1CCc2onc(C(=O)Nc3cccnc3)c2C1 (stereo not given)	i	i	i	6.5*	-15	i	0.0068	0.0045	0.03	0.0081	0.019	0.011

Screening results: PubChem, several laboratories
